The EC50 is the concentration that produces a half-maximal response. A low value points to greater potency. Broadly, the CC50 is the concentration giving 50% cytotoxicity. In general, IC50 refers to the concentration needed to halve the response being measured.

Data set [1] in a line: Inhibition of HCV NS5B polymerase-mediated RNA synthesis. Further details: species or system Hepacivirus hominis.
The next data set relates to Hepatitis C virus. The data set is described as follows: Antiviral activity against HCV 1b infected in human 2209-23 cells by replicon assay. It is filed as functional, organism-based, Hepacivirus hominis. For orientation: A replicon is a self-replicating genome or part of one, used to study replication in cells.
Data set [2] in a line: Cytotoxicity against human 2209-23 cells assessed as cell viability by WST-1 assay. The class given is cell-based. In outline: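 Viability of the same 2209-23 replicon cells was measured by the WST-1 assay. Values are reported as CC50.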
Background: Tetrazolium dyes change colour on reduction, which living cells bring about.

Data set [3] can be described thus: Antiproliferative activity against human 2209-23 cells assessed as [3H]thymidine incorporation by scintillation proximity assay. It is filed as cell-based. In outline: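 Proliferation of the GT-1b stable replicon line 2209-23 was measured as tritiated thymidine incorporation into cellular DNA by scintillation proximity assay. Values are reported as IC50.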
Background: Dividing cells build labelled thymidine or BrdU into new DNA.

As to `[N-]=[N+]=N[C@]1(CO)O[C@@H](n2ccc(N)nc2=O)[C@H](O)[C@@H]1O` [4'-AZIDOCYTIDINE], the EC50 (in data set [1]; in the data set with Hepatitis C virus) was 1.28 µM each time. Moreover, in data set [2], the CC50 is greater than 2000 µM. In addition, the 50% inhibitory concentration (IC50) in data set [3] is greater than 100 µM.
In the data set with Hepatitis C virus, `[N-]=[N+]=N[C@]1(CO)O[C@@H](n2ccc(N)nc2=O)[C@@H](F)[C@@H]1O` [RO-0622] displayed an EC50 of 0.024 µM. Further, in data set [2], the cytotoxic concentration (CC50) was greater than 100 µM. Further, the IC50 in data set [3] was greater than 100 µM.
In the data set with Hepatitis C virus, `[N-]=[N+]=N[C@]1(CO)O[C@@H](n2ccc(N)nc2=O)[C@H](O)[C@@H]1F` displayed an EC50 greater than 100 µM. For the same compound, the CC50 in data set [2] is greater than 100 µM.
In the case of `[N-]=[N+]=N[C@]1(CO)O[C@@H](n2ccc(N)nc2=O)[C@H](F)[C@@H]1O`, in the data set on Hepatitis C virus, the response was half-maximal at 4.02 µM (EC50). In addition, the CC50 in data set [2] is greater than 100 µM. Moreover, the IC50 in data set [3] is greater than 100 µM.
On to `[N-]=[N+]=N[C@]1(CO)O[C@@H](n2ccc(N)nc2=O)[C@H](O)[C@H]1F`, for which the 50% effective concentration (EC50) with Hepatitis C virus is greater than 100 µM. Further, the CC50 in data set [2] is greater than 100 µM.
Compound `[N-]=[N+]=N[C@]1(CO)O[C@@H](n2ccc(N)nc2=O)C(F)(F)[C@@H]1O` registered an EC50 in the data set with Hepatitis C virus of 0.066 µM. Further, the CC50 in data set [2] is greater than 100 µM.
As to `Nc1ccn([C@@H]2O[C@H](CO)[C@@H](O)[C@@H]2F)c(=O)n1`, a half-maximal effect in the data set on Hepatitis C virus (EC50) was put at 0.114 µM. Also, in data set [2], the CC50 is greater than 100 µM. Further, the IC50 in data set [3] turned out to be 0.174 µM.
The compound `[N-]=[N+]=N[C@]1(CO)O[C@@H](n2ccc(N)nc2=O)[C@@H](O)[C@@H]1O` yielded an EC50 in the data set with Hepatitis C virus of 0.171 µM. Also, the CC50 in data set [2] was greater than 1000 µM. Also, the IC50 in data set [3] was greater than 100 µM.
